Data on 63 compounds can be found in ChEMBL document CHEMBL1132300, “1,3-Disubstituted benzazepines as novel, potent, selective neuropeptide Y Y1 receptor antagonists” (J Med Chem, 1999).

Each structure is given as a SMILES string.

The test concerns the target T1, Neuropeptide Y receptor type 1 (Homo sapiens, UniProt P25929).
T1 sequence (P25929 whole entry): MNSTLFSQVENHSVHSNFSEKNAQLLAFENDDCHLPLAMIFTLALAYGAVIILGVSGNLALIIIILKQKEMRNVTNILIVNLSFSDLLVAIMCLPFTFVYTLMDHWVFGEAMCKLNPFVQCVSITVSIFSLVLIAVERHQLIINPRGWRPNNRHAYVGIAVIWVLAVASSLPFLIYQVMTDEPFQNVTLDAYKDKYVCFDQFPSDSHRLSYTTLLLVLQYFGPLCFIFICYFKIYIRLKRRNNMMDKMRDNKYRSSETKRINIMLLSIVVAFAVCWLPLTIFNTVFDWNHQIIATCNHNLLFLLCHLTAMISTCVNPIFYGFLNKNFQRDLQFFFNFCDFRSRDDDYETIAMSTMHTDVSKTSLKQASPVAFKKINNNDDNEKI
As to the kind of experiment: In vitro binding affinity towards Neuropeptide Y receptor type 1 was determined as potency to displace [125I]-peptide YY binding to human neuroblastoma SK-N-MC cells. Format: cell-based. The gist of the method:
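Intact SK-N-MC cells grown 2 days, washed with HEPES (20 mM)-buffered Hank's solution pH 7.4 plus 1% BSA, then incubated with 0.1 nM [125I]PYY and varying concentrations of unlabeled compound at 37 °C for 60 min. Washed twice with ice-cold buffer, lysed in 1 N NaOH, gamma-counted. Nonspecific binding defined with 10^-6 M NPY.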

As for `C/N=C(/Nc1ccc(O)cc1)NC1CCc2ccccc2N(Cc2cccc(NC(=O)NC(C)C)c2)C1=O` (stereo not drawn), the affinity, expressed as Ki, was 0.0073 µM.
The value for `CC(C)NC(=O)Nc1cccc(CN2C(=O)C(NC(=O)Nc3ccc4ncccc4c3)CCc3ccccc32)c1` (stereo not drawn) was 0.056 µM; that for `O=C(Nc1ccccc1)NC1CCc2ccccc2N(Cc2cccc(NC(=O)N3CCOCC3)c2)C1=O` (stereo not drawn) was > 10 µM.
The value for `CC(C)NC(=O)Nc1cccc(CN2C(=O)C(N=C(Nc3ccc(O)cc3)NC(C)C)CCc3ccccc32)c1` (stereo not drawn) was 0.036 µM; that for `CC(C)NC(=O)Nc1cccc(CN2C(=O)C(NC(=O)Nc3ccccn3)CCc3ccccc32)c1` (stereo not drawn) was 0.24 µM; that for `CC(C)NC(=O)Nc1cccc(CN2C(=O)C(NC(=O)Nc3ccc(-c4ccccc4)cc3)CCc3ccccc32)c1` (stereo not drawn) was 0.61 µM.
As for `CC(C)NC(=O)Nc1cccc(CN2C(=O)C(NC(=O)Nc3ccc4ocnc4c3)CCc3ccccc32)c1` (stereo not drawn), the Ki (as a rule, the dissociation constant of the complex between target and ligand, obtained from inhibition or displacement) turned out to be 0.017 µM.
The value for `CC(C)NC(=O)Nc1cccc(CN2C(=O)C(NC(=O)Oc3ccccc3)CCc3ccccc32)c1` (stereo not drawn) was 2.1 µM; that for `CC(C)NC(=O)Nc1cccc(CN2C(=O)C(CNC(=O)Nc3ccccc3)CCc3ccccc32)c1` (stereo not drawn) was 1.4 µM.
The value for `CC(C)NC(=O)Nc1cccc(CN2C(=O)C(COC(=O)Nc3ccccc3)CCc3ccccc32)c1` (stereo not drawn) was 4.1 µM.
The value for `CC(C)NC(=O)Nc1cccc(CN2C(=O)C(NC(=O)Nc3ccc4c(c3)OCO4)CCc3ccccc32)c1` (stereo not drawn) was 0.028 µM; that for `CC(C)NC(=O)Nc1cccc(CN2C(=O)C(NC(=O)Nc3cc[nH]n3)CCc3ccccc32)c1` (stereo not drawn) was > 10 µM; that for `CC(C)NC(=O)Nc1cccc(CN2C(=O)C(OC(=O)Nc3ccccc3)CCc3ccccc32)c1` (stereo not drawn) was 0.45 µM.
The compound `CC(C)NC(=O)Nc1cccc(CN2C(=O)C(NC(=O)Nc3ccc4ccsc4c3)CCc3ccccc32)c1` (stereo not drawn) gave a Ki of 0.0078 µM.
`CC(C)NC(=O)Cc1cccc(CN2C(=O)C(NC(=O)Nc3ccccc3)CCc3ccccc32)c1` (stereo not drawn) came in with a Ki of 3.8 µM. This Ki lies about 490-fold higher than the previous one.
In turn, `CC(C)NC(=O)Nc1cccc(CN2C(=O)C(NC(=O)Nc3ccc([N+](=O)[O-])cc3)CCc3ccccc32)c1` (stereo not drawn) showed a Ki of 0.088 µM.
The value for `CC(C)NC(=O)Nc1cccc(CN2C(=O)C(NC(=O)Nc3ccccc3)CCCc3ccccc32)c1` (stereo not drawn) was 0.056 µM; that for `CC(C)NC(=O)Nc1cccc(CN2C(=O)C(NC(=O)Nc3ccc4[nH]ncc4c3)CCc3ccccc32)c1` (stereo not drawn) was 0.026 µM.
The value for `CC(C)NC(=O)Nc1cccc(CN2C(=O)C(NC(=O)Nc3ccc4c(c3)C(=O)N(C)C4=O)CCc3ccccc32)c1` (stereo not drawn) was 0.78 µM; that for `O=C(Nc1ccccc1)NC1CCc2ccccc2N(Cc2cccc(NC(=O)Oc3ccccc3)c2)C1=O` (stereo not drawn) was > 10 µM; that for `CC(C)NC(=O)Nc1cccc(CN2C(=O)C(NC(=O)Nc3ccccc3F)CCc3ccccc32)c1` (stereo not drawn) was 0.0076 µM.
The value for `O=C(Nc1cccc(CN2C(=O)C(NC(=O)Nc3ccccc3)CCc3ccccc32)c1)NC1CC1` (stereo not drawn) was 0.91 µM.
For `CNC(=O)Nc1cccc(CN2C(=O)C(NC(=O)Nc3ccccc3)CCc3ccccc32)c1` (stereo not drawn), the Ki was 7.3 µM.
The value for `CC(C)NC(=O)Nc1cccc(CN2C(=O)C(/N=C(\N)Nc3ccc(O)cc3)CCc3ccccc32)c1` (stereo not drawn) was 0.0029 µM; that for `CC(C)NC(=O)Nc1cccc(CN2C(=O)C(NC(=O)Nc3ccc4sccc4c3)CCc3ccccc32)c1` (stereo not drawn) was 0.013 µM.
As for `CC(C)NC(=O)Nc1cccc(CN2C(=O)C(NC(=O)Nc3ccccc3)COc3ccccc32)c1` (stereo not drawn), the Ki came out at 0.47 µM. Against the preceding compound, the Ki is about 36-fold higher.
The value for `CC(C)NC(=O)Nc1cccc(CN2C(=O)C(NC(=O)Nc3ccc4c(c3)OCCO4)CCc3ccccc32)c1` (stereo not drawn) was 0.018 µM; that for `C/N=C(/Nc1ccccc1)NC1CCc2ccccc2N(Cc2cccc(NC(=O)NC(C)C)c2)C1=O` (stereo not drawn) was 0.015 µM; that for `O=C(Nc1ccccc1)Nc1cccc(CN2C(=O)C(NC(=O)Nc3ccccc3)CCc3ccccc32)c1` (stereo not drawn) was > 10 µM.
The value for `COc1ccc(NC(=O)NC2CCc3ccccc3N(Cc3cccc(NC(=O)NC(C)C)c3)C2=O)cc1` (stereo not drawn) was 0.08 µM; that for `CC(C)NC(=O)Nc1cccc(CN2C(=O)C(NS(=O)(=O)c3ccccc3)CCc3ccccc32)c1` (stereo not drawn) was 5.5 µM.
On to `CC(C)NC(=O)Nc1nc(CN2C(=O)C(NC(=O)Nc3ccc(F)cc3F)CCc3ccccc32)cs1` (stereo not drawn), for which the Ki was > 10 µM.
The value for `CC(C)NC(=O)Nc1cccc(CN2C(=O)C(NC(=O)Nc3ccc(N(C)C)cc3)CCc3ccccc32)c1` (stereo not drawn) was 0.066 µM.
The value for `CC(C)NC(=O)Nc1cccc(CN2C(=O)C(NC(=O)Nc3nc4ccccc4s3)CCc3ccccc32)c1` (stereo not drawn) was 0.69 µM.
The value for `CC(C)NC(=O)Nc1cccc(CN2C(=O)C(NC(=O)Nc3ccc(O)cc3)CCc3ccccc32)c1` (stereo not drawn) was 0.082 µM.
`CC(C)NC(=O)Nc1cccc(CN2C(=O)C(NC(=O)Nc3ccc4[nH]ccc4c3)CCc3ccccc32)c1` (stereo not drawn) displayed a Ki of 0.018 µM.
The value for `COC(=O)Nc1cccc(CN2C(=O)C(NC(=O)Nc3ccccc3)CCc3ccccc32)c1` (stereo not drawn) was > 0.01 µM.
The value for `CC(C)NC(=O)Nc1cccc(CN2C(=O)C(NC(=O)Nc3cc(F)cc(F)c3)CCc3ccccc32)c1` (stereo not drawn) was 0.086 µM; that for `CC(C)NC(=O)Nc1cccc(CN2C(=O)C(NC(=O)Nc3ccc(F)cc3F)CCc3ccccc32)c1` (stereo not drawn) was 0.0078 µM.
The value for `CC(C)OC(=O)Nc1cccc(CN2C(=O)C(NC(=O)Nc3ccccc3)CCc3ccccc32)c1` (stereo not drawn) was 0.69 µM; that for `CC(C)NC(=O)Nc1cccc(CN2C(=O)C(NC(=O)Nc3ccc4scnc4c3)CCc3ccccc32)c1` (stereo not drawn) was 0.024 µM; that for `CC(C)NC(=O)Nc1cccc(CN2C(=O)C(N=C(NCCO)Nc3ccc(O)cc3)CCc3ccccc32)c1` (stereo not drawn) was 0.065 µM.
Turning to `CC(C)NC(=O)Nc1cccc(CN2C(=O)C(NC(=O)Nc3ccc4c(c3)CCC4)CCc3ccccc32)c1` (stereo not drawn), affinity was put at a Ki of 0.017 µM.
The value for `CC(C)NC(=O)Nc1cccc(CN2C(=O)C(NC(=O)Nc3ccncc3)CCc3ccccc32)c1` (stereo not drawn) was 0.083 µM; that for `CC(C)NC(=O)Nc1cccc(CN2C(=O)C(NC(=O)Nc3ccc4ccoc4c3)CCc3ccccc32)c1` (stereo not drawn) was 0.0078 µM.
The value for `CC(C)NC(=O)Nc1cccc(CN2C(=O)C(NC(=O)Nc3ccc4c(c3)C(=O)NC4=O)CCc3ccccc32)c1` (stereo not drawn) was 0.025 µM; that for `CC(C)NC(=O)Nc1cccc(CN2C(=O)C(NC(=O)c3ccccc3)CCc3ccccc32)c1` (stereo not drawn) was > 10 µM; that for `CC(C)NC(=O)Nc1cccc(CN2C(=O)C(NC(=O)Nc3cccc(F)c3F)CCc3ccccc32)c1` (stereo not drawn) was 0.1 µM.
The value for `CC(C)(C)OC(=O)Nc1cccc(CN2C(=O)C(NC(=O)Nc3ccccc3)CCc3ccccc32)c1` (stereo not drawn) was 1.2 µM; that for `CC(C)NC(=O)Nc1cccc(CN2C(=O)C(NC(=O)Nc3ccc(Cl)cc3)CCc3ccccc32)c1` (stereo not drawn) was 0.071 µM.
Compound `CC(C)CNC(=O)Nc1cccc(CN2C(=O)C(NC(=O)Nc3ccccc3)CCc3ccccc32)c1` (stereo not drawn) displayed a Ki of 0.14 µM. Against the preceding compound, the Ki is about 2-fold higher.
The value for `CN(C(=O)OC(C)(C)C)c1cccc(CN2C(=O)C(NC(=O)Nc3ccccc3)CCc3ccccc32)c1` (stereo not drawn) was > 10 µM; that for `CC(C)NC(=O)Nc1cccc(CN2C(=O)C(NC(=O)Nc3nccs3)CCc3ccccc32)c1` (stereo not drawn) was 0.16 µM; that for `CC(C)(C)NC(=O)Nc1cccc(CN2C(=O)C(NC(=O)Nc3ccccc3)CCc3ccccc32)c1` (stereo not drawn) was 0.075 µM.
The value for `CC(C)NC(=O)Nc1cccc(CN2C(=O)C(NC(=O)Nc3ccccc3)CCc3ccccc32)c1` (stereo not drawn) was 0.043 µM.
The value for `CC(C)NC(=O)Nc1cccc(CN2C(=O)C(NC(=O)Nc3ccc(N)cc3)CCc3ccccc32)c1` (stereo not drawn) was 0.2 µM.
For the compound `CC(C)NC(=O)Nc1cccc(CN2C(=O)C(NC(=O)Nc3cnc4ccccc4c3)CCc3ccccc32)c1` (stereo not drawn), the Ki worked out at 0.14 µM.
The value for `CC(C)NC(=O)Nc1cccc(CN2C(=O)C(NC(=O)Nc3ccc4ncsc4c3)CCc3ccccc32)c1` (stereo not drawn) was 0.0051 µM.
The value for `Nc1cccc(CN2C(=O)C(NC(=O)Nc3ccccc3)CCc3ccccc32)c1` (stereo not drawn) was > 10 µM.
The value for `CC(C)NC(=O)Nc1cccc(CN2CCCCC(NC(=O)Nc3ccccc3)C2=O)c1` (stereo not drawn) was 7 µM; that for `CC(C)NC(=O)Nc1cccc(CN2C(=O)C(NC(=O)Nc3ccc(F)cc3)CCc3ccccc32)c1` (stereo not drawn) was 0.029 µM; that for `CC(C)NC(=O)Nc1cccc(CN2C(=O)C(NC(=O)Nc3nncs3)CCc3ccccc32)c1` (stereo not drawn) was 0.15 µM.
With `NC(=O)Nc1cccc(CN2C(=O)C(NC(=O)Nc3ccccc3)CCc3ccccc32)c1` (stereo not drawn), the Ki was > 10 µM.
